From ChEMBL document CHEMBL2062398, “De novo peptide design with C3a receptor agonist and antagonist activities: theoretical predictions and experimental validation” (J Med Chem, 2012)
Active and inactive are the calls of the source. The calls are words filed in the database; no cut-off is given here.

Columns and labels:
[1] = biological target: T1, C3a anaphylatoxin chemotactic receptor (Homo sapiens) (UniProt Q16581); assay: Agonist activity at human C3a receptor expressed in RBL-2H3 cells assessed as beta-hexosaminidase activity in cell supernatant by degranulation assay relative to FLPLAR; assay type: functional, cell-based
T1 sequence (whole entry): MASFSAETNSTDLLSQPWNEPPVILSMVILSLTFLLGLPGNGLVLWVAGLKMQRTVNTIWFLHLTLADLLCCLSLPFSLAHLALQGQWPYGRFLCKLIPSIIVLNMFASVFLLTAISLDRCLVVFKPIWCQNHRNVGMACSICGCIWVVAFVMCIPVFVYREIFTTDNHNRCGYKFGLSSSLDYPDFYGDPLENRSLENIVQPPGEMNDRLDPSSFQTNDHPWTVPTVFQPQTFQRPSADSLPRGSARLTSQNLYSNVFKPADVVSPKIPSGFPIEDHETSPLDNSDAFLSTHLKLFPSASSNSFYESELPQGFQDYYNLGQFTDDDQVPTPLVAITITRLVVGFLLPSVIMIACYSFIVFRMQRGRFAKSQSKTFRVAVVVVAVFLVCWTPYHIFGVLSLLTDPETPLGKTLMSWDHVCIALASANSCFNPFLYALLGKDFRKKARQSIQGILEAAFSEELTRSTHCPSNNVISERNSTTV
Procedure, shortened: (§1)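 Transfected RBL-2H3 cells kept in DMEM, 10% FCS, 400 mg/liter G-418, 37°C, 5% CO2. Degranulation read as β-hexosaminidase activity in supernatant. Secretion expressed as percent of maximal response to 200 nM recombinant human C3a or 10 nM FLPLAR. EC50, calculated maximum and SEM from iterative curve fitting.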

[2] = biological target: T1, C3a anaphylatoxin chemotactic receptor (Homo sapiens); assay: Antagonist activity at human C3a receptor expressed in RBL-2H3 cells assessed as inhibition of human recombinant C3a -induced beta-hexosaminidase activity in cell supernatant measuring minimum receptor activity compound preincubated for 10 mins by degranulation assay; assay type: functional, cell-based; design: scale not given: the % may be the effect or the level left
Procedure, shortened: (§2)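 RBL-2H3 cells expressing human C3aR (DMEM, 10% FCS, G-418, 37°C) were pretreated with peptide for 10 min before 200 nM recombinant human C3a or 10 nM FLPLAR was added. β-Hexosaminidase release in supernatant was measured as percent of the agonist-alone response. IC50, calculated minimum and SEM came from iterative curve fitting.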

[3] = biological target: T2, C5a anaphylatoxin chemotactic receptor 1 (Homo sapiens) (UniProt P21730); assay: Agonist activity at human C5a receptor expressed in RBL-2H3 cells assessed as beta-hexosaminidase activity in cell supernatant up to 1 uM by degranulation assay; assay type: functional, cell-based
T2 sequence (whole entry): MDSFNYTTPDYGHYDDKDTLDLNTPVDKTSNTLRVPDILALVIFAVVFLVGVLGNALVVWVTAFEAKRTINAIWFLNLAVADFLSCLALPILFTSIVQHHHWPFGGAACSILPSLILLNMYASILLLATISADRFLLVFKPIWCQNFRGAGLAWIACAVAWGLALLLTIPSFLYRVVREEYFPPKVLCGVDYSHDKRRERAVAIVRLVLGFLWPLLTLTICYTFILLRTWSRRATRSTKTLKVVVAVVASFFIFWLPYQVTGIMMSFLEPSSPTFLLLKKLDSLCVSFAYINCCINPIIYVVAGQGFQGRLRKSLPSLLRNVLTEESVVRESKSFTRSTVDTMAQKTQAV
Procedure, shortened: (§3)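 Human C5aR-transfected RBL-2H3 cells were tested with peptides up to 1 μM. In the agonist mode, β-hexosaminidase secretion was taken relative to 200 nM human C5a. In the antagonist mode, cells were pretreated with peptide for 10 min before C5a was added.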

[4] = biological target: T2, C5a anaphylatoxin chemotactic receptor 1 (Homo sapiens); assay: Antagonist activity at human C5a receptor expressed in RBL-2H3 cells assessed as beta-hexosaminidase activity in cell supernatant up to 1 uM compound preincubated for 10 mins by degranulation assay; assay type: functional, cell-based; procedure, shortened: as §3
[5] = biological target: T1, C3a anaphylatoxin chemotactic receptor (Homo sapiens); assay: Agonist activity at human C3a receptor expressed in RBL-2H3 cells assessed as beta-hexosaminidase activity in cell supernatant by degranulation assay relative to recombinant human C3a; assay type: functional, cell-based; procedure, shortened: as §1
[6] = biological target: T1, C3a anaphylatoxin chemotactic receptor (Homo sapiens); assay: Antagonist activity at human C3a receptor expressed in RBL-2H3 cells assessed as inhibition of FLPLAR-induced beta-hexosaminidase activity in cell supernatant measuring minimum receptor activity compound preincubated for 10 mins by degranulation assay; assay type: functional, cell-based; design: scale not given: the % may be the effect or the level left; procedure, shortened: as §2
[7] = biological target: T3, C3a anaphylatoxin chemotactic receptor (Homo sapiens, UniProt Q16581); assay: Agonist activity at human C3a receptor expressed in RBL-2H3 cells assessed as beta-hexosaminidase activity in cell supernatant by degranulation assay; assay type: functional, cell-based
T3 sequence (Q16581 whole entry): T1 sequence (whole entry)
Procedure, shortened: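 Degranulation read as β-hexosaminidase activity in supernatant. Secretion expressed as percent of maximal response to 200 nM recombinant human C3a or 10 nM FLPLAR. EC50, calculated maximum and SEM from iterative curve fitting.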

[8] = biological target: T3, C3a anaphylatoxin chemotactic receptor; assay: Antagonist activity at human C3a receptor expressed in RBL-2H3 cells assessed as beta-hexosaminidase activity in cell supernatant compound preincubated for 10 mins by degranulation assay; assay type: functional, cell-based
[9] = biological target: T3, C3a anaphylatoxin chemotactic receptor; assay: Agonist activity at C3a receptor in dbcAMP differentiated human U937 cells assessed as increase in intracellular calcium using […] staining by microplate reader; assay type: functional, cell-based, U-937
Procedure, shortened: (§4)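 U937 cells grown in RPMI-1640 with 10% FCS at 37°C, 5% CO2, differentiated 48 h in 1 mM dibutyryl cAMP. Intracellular calcium rise read with Fluo-4 dye on a plate reader.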

[10] = biological target: T1, C3a anaphylatoxin chemotactic receptor (Homo sapiens); assay: Agonist activity at C3a receptor in dbcAMP differentiated human U937 cells assessed as increase in intracellular calcium using […] staining by microplate reader relative to FLPLAR; assay type: functional, cell-based; conditions: U-937; procedure, shortened: as §4

Q: Which results are given for Ac-WWGKKYRASKLGLAR-OH?
A: Emax [1]: 38%; Activity [2]: 52%; Activity [3]: inactive; Activity [4]: inactive

Q: How did the Emax [5] turn out when Ac-WWTRRWRASKLGLAR-OH was run?
A: 35%

Q: And the Emax [1]?
A: 35%

Q: What about the Activity [6] of the same substance?
A: 47%

Q: And the Activity [2]?
A: 47%

Q: And the Activity [3]?
A: inactive

Q: What about the Activity [4] of the same substance?
A: inactive

Q: And the EC50 [7]?
A: 195 nM

Q: And the IC50 [8]?
A: 50.1 nM

Q: What does the source list for Ac-WWDRRWRASKLGLAR-OH?
A: Emax [5]: 14%; Emax [1]: 14%; Activity [6]: 48%; Activity [2]: 24%; Activity [3]: inactive; Activity [4]: inactive

Q: With H-WWTRRWRASKLGLAR-OH as the substance, how does the Emax [1] read?
A: 37%

Q: And the Activity [6]?
A: 63%

Q: What about the Activity [3] of the same substance?
A: inactive

Q: What about the Activity [4] of the same substance?
A: inactive

Q: For Ac-WWRNRWRENRLGLAR-OH, which Emax [5] is on record?
A: 62%

Q: And the Activity [6]?
A: 62.5%

Q: What about the Activity [2] of the same substance?
A: 62.5%

Q: And the Activity [3]?
A: inactive

Q: And the Activity [4]?
A: inactive

Q: Which results are given for “Ac-WWTRRWRTEKLGLAR-OH [listing 1 of 2 here]”?
A: Emax [5]: 45%; Emax [1]: 45%; Activity [6]: 60%; Activity [2]: 60%; Activity [3]: inactive; Activity [4]: inactive

Q: Which results are given for “Ac-WWTRRYRASKLGLAR-OH [listing 1 of 2 here]”?
A: EC50 [7]: 1000 nM; IC50 [8]: 23.4 nM

Q: Ac-WWTRRWRGDKLGLAR-OH was tested. Which Emax [5] did it give?
A: 72%

Q: And the Emax [1]?
A: 72%

Q: And the Activity [6]?
A: 70%

Q: And the Activity [2]?
A: 70%

Q: What about the Activity [3] of the same substance?
A: inactive

Q: What about the EC50 [9] of the same substance?
A: 794 nM

Q: What about the Activity [4] of the same substance?
A: inactive

Q: And the EC50 [7]?
A: 25.1 nM

Q: And the IC50 [8]?
A: 9.12 nM

Q: What about the Emax [10] of the same substance?
A: 81%

Q: Which Emax [5] does the source give for Ac-WWTRRWRADKLGLAR-OH here?
A: 79%

Q: And the Emax [1]?
A: 79%

Q: What about the Activity [6] of the same substance?
A: 68%

Q: And the Activity [2]?
A: 68%

Q: What about the Activity [3] of the same substance?
A: inactive

Q: What about the EC50 [9] of the same substance?
A: 490 nM

Q: And the Activity [4]?
A: inactive

Q: And the EC50 [7]?
A: 66.1 nM

Q: What about the IC50 [8] of the same substance?
A: 4.57 nM

Q: What about the Emax [10] of the same substance?
A: 74%

Q: “Ac-WWTRRWRTEKLGLAR-OH [listing 2 of 2 here]” was tested. Which EC50 [7] did it give?
A: 708 nM

Q: And the IC50 [8]?
A: 7.76 nM

Q: How did the Emax [5] turn out when Ac-WWSRRWRASKLGLAR-OH was run?
A: 13%

Q: What about the Emax [1] of the same substance?
A: 13%

Q: What about the Activity [6] of the same substance?
A: 40%

Q: What about the Activity [2] of the same substance?
A: 40%

Q: What about the Activity [3] of the same substance?
A: inactive

Q: And the Activity [4]?
A: inactive

Q: And the EC50 [7]?
A: 148 nM

Q: And the IC50 [8]?
A: 63.1 nM

Q: How did the Emax [5] turn out when Ac-WWERRWRASKLGLAR-OH was run?
A: 22%

Q: And the Emax [1]?
A: 22%

Q: What about the Activity [6] of the same substance?
A: 61%

Q: What about the Activity [2] of the same substance?
A: 35%

Q: What about the Activity [3] of the same substance?
A: inactive

Q: And the Activity [4]?
A: inactive

Q: With “Ac-WWTRRWRTDKLGLAR-OH [listing 1 of 2 here]” as the substance, how does the Emax [5] read?
A: 43%

Q: What about the Emax [1] of the same substance?
A: 43%

Q: And the Activity [6]?
A: 60%

Q: And the Activity [2]?
A: 60%

Q: What about the Activity [3] of the same substance?
A: inactive

Q: What about the Activity [4] of the same substance?
A: inactive

Q: Which Emax [5] does the source give for “Ac-WWTRRYRASKLGLAR-OH [listing 2 of 2 here]” here?
A: 29%

Q: What about the Emax [1] of the same substance?
A: 29%

Q: What about the Activity [6] of the same substance?
A: 42%

Q: What about the Activity [2] of the same substance?
A: 42%

Q: And the Activity [3]?
A: inactive

Q: And the Activity [4]?
A: inactive

Q: With “Ac-WWTRRWRTDKLGLAR-OH [listing 2 of 2 here]” as the substance, how does the EC50 [7] read?
A: 339 nM

Q: And the IC50 [8]?
A: 5.01 nM
